From PubChem
COUP-TFII inh – NR2F2 (human) inhibition, primary screen. inhibition, % at 8.6 µM. P24468. HEK293T NGFI-A luciferase reporter, luminescence. AID 686940. 0.7% of 370,000 active;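 active means inhibition above a per-plate cutoff, mean inhibition of test wells between control levels plus 3 SD, cut at about 38% in these data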;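 further: cells cotransfected with COUP-TFII expression vector driving the NGFI-A reporter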
NR2E3 ag-1 – activates human NR2E3 receptor | Q9Y5X4 | CHO-S Gal4-NCOR/VP16-NR2E3 two-hybrid, luciferase | inhibition of corepressor binding, % at 3.98 µM | 0.35% of 360,000 active | AID 602229;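 active means inhibition above the mean of all tested compounds plus 3 SD, cut at about 70% in these data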;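 further: higher means lower luciferase signal from less NR2E3 corepressor binding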
GalR3 antagonist – human GalR3 antagonism; O60755; HEK293 GalR3-CNG cAMP membrane potential fluorescence; galR3 body fused to GalR1 C-terminus; inhibition, % at 3 µM; 0.44% of 360,000 active; AID 651719;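 active means inhibition above the screen-wide average plus 3 SD, cut at about 13% in these data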;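 further: forskolin and galanin both at EC90 stimulate the cells; cAMP rise reported by CNG channel membrane potential dye signal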
Target sequence (O60755 1-299 limits assumed): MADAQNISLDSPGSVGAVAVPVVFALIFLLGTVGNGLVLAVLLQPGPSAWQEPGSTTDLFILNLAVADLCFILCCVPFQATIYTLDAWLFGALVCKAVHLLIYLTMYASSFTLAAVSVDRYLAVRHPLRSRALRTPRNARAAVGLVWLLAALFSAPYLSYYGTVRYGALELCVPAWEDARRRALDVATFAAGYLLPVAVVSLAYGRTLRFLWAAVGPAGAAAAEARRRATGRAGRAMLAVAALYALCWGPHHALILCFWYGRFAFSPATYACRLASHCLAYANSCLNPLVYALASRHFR
CHT block – inhibits the human high affinity choline transporter; B-score at 10 µM; Q9GZV3; 0.86% of 310,000 active; CHT-expressing cells, membrane potential dye, choline response; stronger effect = lower value; AID 488975;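 active means B-score over 3 SD under the library average, and starting fluorescence ratio not unusually high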;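 further: choline stimulus applied at its EC90 after an EC20 pre-addition; B-score computed on integrated fluorescence ratio after choline addition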
CHT allo act – human CHT allosteric activation; CHT-expressing cells, membrane potential dye, choline EC20; stronger effect = higher value; LV-AA mutant CHT in HEK293 cells; B-score at 10 µM; 0.49% of 310,000 active; AID 488977;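 active means initial fluorescence not abnormally high and integrated response B-score, plate-corrected, over 3 SD above library mean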
NR2E3 ag-2 – agonists of human nuclear receptor NR2E3. Q9Y5X4. GST-NR2E3/biotin-RetCOR TR-FRET, 1536-well. inhibition of corepressor binding, % at 4.78 µM. 0.12% of 320,000 active. AID 2300;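 active means percent inhibition above the cutoff of mean plus 3 SD of all tested compounds, set per screening campaign, cut at about 20% in these data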
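Assay system: NR2E3–RetCOR corepressor complex. Quantity: 1.35 nM GST-NR2E3. Buffer or medium: pH 7.5 Tris-based buffer. Reagent: biotinylated RetCOR corepressor at 7 nM final. Schedule: 5 h at 4 °C. Detection: TR-FRET, emission read at 617 and 671 nm. Replicates: one well per compound, singlicate testing.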
GalR3 antag conf – confirmation of human galanin receptor 3 antagonists; AID 652245; inhibition, % at 3 µM; 59% of 1,600 active; shares compounds with GalR3 antagonist; HEK293 GalR3 CNG cAMP biosensor, membrane potential fluorescence; galR3 fused to GalR1 carboxy tail; challenged with forskolin and galanin at EC90;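 active means inhibition above the primary screen's cutoff, the mean inhibition of all screened compounds plus 3 SD, cut at about 13% in these data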
HEK-CNG parental – acts as nonspecific agonist in parental HEK-CNG cells; shares compounds with GalR3 antagonist; 10% of 1,600 active; activation, % at 3 µM; HEK293-CNG parental cells, cAMP membrane potential fluorescence; normalised: DMSO wells 0%, forskolin wells 100%; in the data active means activation above about 1.3%
Each line names hits and unclear results; the compound was inactive in the other large screens (follow-up assays come after a bar, where shown). Most compounds without a hit are left out; they make up all but 2.3% or so of the library.

COC(=O)[C@]12C[C@H](CC(=O)N3CCOCC3)C(=O)N(Cc3ccco3)C1=C[C@H](C(C)C)O[C@@H]2C1CC1	none (no result: NR2E3 ag-1, GalR3 antagonist, CHT block, CHT allo act, NR2E3 ag-2)
Cc1cc(/C=C(\C#N)C(=O)NCc2ccco2)c(C)n1-c1ccc(C(=O)O)cc1	none (no result: GalR3 antagonist) | GalR3 antag conf inactive | HEK-CNG parental inactive
CN1C(=O)C(C)(C)c2cc(S(=O)(=O)N3CCCC(C(=O)Nc4ccc(Cl)cc4)C3)ccc21 (stereo not given)	GalR3 antagonist 17.8 | GalR3 antag conf 25.2 | HEK-CNG parental inactive
CN(C)S(=O)(=O)c1cccc(-c2cn3cccnc3n2)c1	none (no result: GalR3 antagonist) | GalR3 antag conf inactive | HEK-CNG parental inactive
C=CCOc1c(Br)cc(/C=N/NC(N)=O)cc1OC	GalR3 antagonist 13.2 | GalR3 antag conf inactive | HEK-CNG parental inactive
C[C@H](O)[C@@H]1CN2CCc3ccc(-c4ccc5c(c4)OCO5)cc3[C@@H]2C[C@@H]1N(C)C(=O)Nc1ccccc1	none (no result: NR2E3 ag-1, GalR3 antagonist, CHT block, CHT allo act, NR2E3 ag-2)
COc1ccc(CNC(=O)[C@@H](C)NC(=O)[C@@H]2Cc3ccccc3CN2)cc1	GalR3 antagonist 19.5 | GalR3 antag conf inactive | HEK-CNG parental inactive
Cc1cc(-c2csc(NC(=O)c3ccc(S(=O)(=O)N(C)C)cc3)n2)c(C)n1-c1ccccc1	none
COc1ccc2cc(C#N)c(SCC(=O)N3CCCC3)nc2c1	none
Cc1ccc(-n2c(Cc3cccs3)nnc2SCC(=O)Nc2cccc3ccccc23)cc1	none (no result: NR2E3 ag-1, GalR3 antagonist, CHT block, CHT allo act, NR2E3 ag-2)
Fc1ccc(-c2nc3ccccc3[nH]2)cc1	none
CNc1nc2c(N)ncnc2n1[C@H]1O[C@@H](CO)[C@H](O)[C@@H]1O	GalR3 antagonist 26.1, CHT block -7.59 | GalR3 antag conf 39.9 | HEK-CNG parental inactive
CCC(=O)OCCNc1cc(Sc2nccn2C)c2nonc2c1[N+](=O)[O-]	GalR3 antagonist 40.8 | GalR3 antag conf 20.6 | HEK-CNG parental inactive
CCCC(=O)OCCNc1cc(Sc2nc3ccccc3[nH]2)c2nonc2c1[N+](=O)[O-]	GalR3 antagonist 26.3 | GalR3 antag conf 35.0 | HEK-CNG parental inactive
COc1cc2c(cc1OC)-c1cc(Nc3ccccc3Br)nc(=O)n1CC2	GalR3 antagonist 48.9 | GalR3 antag conf 60.7 | HEK-CNG parental inactive
Cc1nnc(C)c2c(C)n(C(C)c3ccccc3)c(C)c12 (stereo not given)	none
Cc1ccc(S(=O)(=O)N(CCc2ccccc2)CC(=O)N2CCOCC2)cc1	none (no result: NR2E3 ag-1, GalR3 antagonist, CHT block, CHT allo act, NR2E3 ag-2)
CN(C)S(=O)(=O)c1ccc(C(=O)Nc2nc(-c3cc4ccccc4o3)cs2)cc1	GalR3 antagonist 93 | GalR3 antag conf 103 | HEK-CNG parental inactive
C1=CC2CC1CC2CN1CCN(Cc2ccccc2)CC1 (stereo not given)	none (no result: GalR3 antagonist) | GalR3 antag conf inactive | HEK-CNG parental 1.8
COc1ccc(NC(=O)Cn2nc(C(=O)O)c3ccccc3c2=O)cc1Cl	GalR3 antagonist 13 | GalR3 antag conf inactive | HEK-CNG parental inactive
O=C(NCc1ccc(Cl)cc1)C(=O)c1cn(CC(=O)N2CCOCC2)c2ccccc12	GalR3 antagonist 19.3 | GalR3 antag conf inactive | HEK-CNG parental inactive
COc1cc(/C=N/NC(=S)N/N=C/c2cc(OC)c(OC)c(OC)c2)cc(OC)c1OC	GalR3 antagonist 19.7 | GalR3 antag conf 15.5 | HEK-CNG parental inactive
N#Cc1ccccc1S(=O)(=O)NC(=O)[C@H]1O[C@@H](n2cnc3c(N)ncnc32)[C@H](O)[C@@H]1O	GalR3 antagonist 20.9 (no result: CHT block, CHT allo act, NR2E3 ag-2) | GalR3 antag conf 45.0 | HEK-CNG parental 1.4
CC(=O)c1c(C)[nH]c(C(=O)OCC(=O)Nc2cc(Cl)ccc2[N+](=O)[O-])c1C	GalR3 antagonist 93.3 | GalR3 antag conf 49.7 | HEK-CNG parental inactive
[O-][n+]1c2cc(C(F)(F)F)ccc2c2n1CCN=C2c1ccc(Cl)cc1	none (no result: GalR3 antagonist) | GalR3 antag conf inactive | HEK-CNG parental inactive
COc1ccc(C(=O)NC2CCCc3ccccc32)cc1Br (stereo not given)	none
CCOC(=O)c1ccc(NC(=O)Nc2nncs2)cc1	GalR3 antagonist 14.0 (no result: CHT block, CHT allo act, NR2E3 ag-2) | GalR3 antag conf 19.6 | HEK-CNG parental 1.4
